What was measured:
[1] = tested on: Phosphatidylinositol 4,5-bisphosphate 3-kinase catalytic subunit alpha isoform (Homo sapiens), P42336 [E545K]; experiment: Inhibition of human partial length PIK3CA E545K mutant (R108 to N1068 residues) expressed in HEK293 cells assessed as residual activity at 1000 nM after 30 mins by Kinomescan method relative to control; type: cell-based
Method in brief: (§1)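 KINOMEscan binding panel of 456 kinases, with the test compound at a single concentration of 1 µM. Read-out is Percent Control.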

[2] = target: Serine/threonine-protein kinase 26 (Homo sapiens) (UniProt Q9P289); experiment: Inhibition of wild-type human full length MST4 (M1 to P416 residues) expressed in HEK293 cells assessed as residual activity at 1000 nM after 30 mins by Kinomescan method relative to control; type: cell-based
Sequence of Serine/threonine-protein kinase 26 (Homo sapiens) (Q9P289 2-416 limits assumed): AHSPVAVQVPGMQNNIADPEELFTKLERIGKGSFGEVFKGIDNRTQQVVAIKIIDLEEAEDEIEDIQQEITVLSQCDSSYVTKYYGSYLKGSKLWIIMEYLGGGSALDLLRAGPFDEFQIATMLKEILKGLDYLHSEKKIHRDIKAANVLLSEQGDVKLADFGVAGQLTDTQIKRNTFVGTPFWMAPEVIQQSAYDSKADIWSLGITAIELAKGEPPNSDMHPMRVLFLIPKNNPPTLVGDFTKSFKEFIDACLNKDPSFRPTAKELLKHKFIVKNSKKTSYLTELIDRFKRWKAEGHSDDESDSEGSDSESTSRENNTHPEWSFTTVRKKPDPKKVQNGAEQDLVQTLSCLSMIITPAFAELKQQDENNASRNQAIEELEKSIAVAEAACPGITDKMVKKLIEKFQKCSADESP
Method in brief: (§2)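 Single-concentration screen at 1 µM across a 456-kinase KINOMEscan panel. The read-out is Percent Control for each kinase.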

[3] = target: Serine/threonine-protein kinase 24 (Homo sapiens) (UniProt Q9Y6E0); experiment: Inhibition of wild-type human partial length MST3 (A30 to S311 residues) expressed in Escherichia coli BL21 assessed as residual activity at 1000 nM after 30 mins by Kinomescan method relative to control
Sequence of Serine/threonine-protein kinase 24 (Homo sapiens) (Q9Y6E0 whole entry, looked up, the tested form may be a part): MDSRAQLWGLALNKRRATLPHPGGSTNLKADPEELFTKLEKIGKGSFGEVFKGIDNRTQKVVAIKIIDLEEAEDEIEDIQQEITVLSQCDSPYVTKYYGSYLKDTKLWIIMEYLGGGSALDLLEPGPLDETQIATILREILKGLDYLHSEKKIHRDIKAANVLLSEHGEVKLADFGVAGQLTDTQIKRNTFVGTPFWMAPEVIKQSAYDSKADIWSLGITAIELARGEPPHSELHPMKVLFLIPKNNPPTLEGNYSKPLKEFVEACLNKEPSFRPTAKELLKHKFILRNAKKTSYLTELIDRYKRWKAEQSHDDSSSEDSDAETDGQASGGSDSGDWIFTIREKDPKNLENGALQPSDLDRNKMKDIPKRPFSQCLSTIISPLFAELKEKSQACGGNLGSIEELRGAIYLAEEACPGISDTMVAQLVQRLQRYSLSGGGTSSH

[4] = target: Cyclin-dependent kinase 5 (Homo sapiens) (UniProt Q00535); experiment: Inhibition of wild-type human full length CDK5 (M1 to P292 residues) expressed in Escherichia coli BL21 assessed as residual activity at 1000 nM after 30 mins by Kinomescan method relative to control
Sequence of Cyclin-dependent kinase 5 (Homo sapiens) (Q00535 whole entry, looked up, the tested form may be a part): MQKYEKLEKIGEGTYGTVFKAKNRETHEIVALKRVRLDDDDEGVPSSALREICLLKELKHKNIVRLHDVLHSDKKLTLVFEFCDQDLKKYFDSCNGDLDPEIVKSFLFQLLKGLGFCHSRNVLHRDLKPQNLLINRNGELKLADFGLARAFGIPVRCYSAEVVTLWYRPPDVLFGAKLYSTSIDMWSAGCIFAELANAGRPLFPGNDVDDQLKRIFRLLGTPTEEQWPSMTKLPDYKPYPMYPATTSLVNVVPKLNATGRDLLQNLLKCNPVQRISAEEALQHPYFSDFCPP
Method in brief: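 Single-point screen at a fixed 1 µM, run within a 456-kinase DiscoveRx KINOMEscan panel. Each kinase's read-out is Percent Control, i.e. signal relative to a control without compound. Hits were scored by a Percent Control < 35 cut-off, and an S(35) selectivity score was calculated across the non-mutant kinases.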

[5] = target: NUAK family SNF1-like kinase 1 (Homo sapiens) (UniProt O60285); experiment: Inhibition of wild-type human partial length ARK5 (E25 to I332 residues) expressed in Escherichia coli BL21 assessed as residual activity at 1000 nM after 30 mins by Kinomescan method relative to control
Sequence of NUAK family SNF1-like kinase 1 (Homo sapiens) (O60285 whole entry, the tested form may be a part): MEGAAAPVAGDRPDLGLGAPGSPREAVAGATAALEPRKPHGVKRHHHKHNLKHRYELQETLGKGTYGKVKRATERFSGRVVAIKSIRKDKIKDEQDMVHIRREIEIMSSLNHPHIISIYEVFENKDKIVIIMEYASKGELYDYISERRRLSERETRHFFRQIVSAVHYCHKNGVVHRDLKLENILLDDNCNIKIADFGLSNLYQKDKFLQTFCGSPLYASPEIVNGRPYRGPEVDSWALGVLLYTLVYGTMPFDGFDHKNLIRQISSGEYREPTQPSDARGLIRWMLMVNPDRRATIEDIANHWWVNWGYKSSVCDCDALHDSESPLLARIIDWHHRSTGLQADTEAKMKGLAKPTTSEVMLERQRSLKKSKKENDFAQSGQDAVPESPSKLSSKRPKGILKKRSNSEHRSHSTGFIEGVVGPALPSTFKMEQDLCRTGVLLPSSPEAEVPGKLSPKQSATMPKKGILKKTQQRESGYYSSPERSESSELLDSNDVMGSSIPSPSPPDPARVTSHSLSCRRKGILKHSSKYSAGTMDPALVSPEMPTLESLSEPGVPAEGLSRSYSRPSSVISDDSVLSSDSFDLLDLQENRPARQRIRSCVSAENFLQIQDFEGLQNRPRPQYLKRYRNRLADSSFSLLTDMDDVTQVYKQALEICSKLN

[6] = target: Cyclin-dependent kinase 11B (Homo sapiens) (UniProt P21127); experiment: Inhibition of wild-type human partial length CDK11 (M1 to N360 residues) expressed in Escherichia coli BL21 assessed as residual activity at 1000 nM after […] by Kinomescan method relative to control
[7] = target: Serine/threonine-protein kinase Nek4 (Homo sapiens) (UniProt P51957); experiment: Inhibition of wild-type human full length NEK4 (M1 to F841 residues) expressed in HEK293 cells assessed as residual activity at 1000 nM after 30 mins by Kinomescan method relative to control; type: cell-based; method in brief: as §2
[8] = target: Serine/threonine-protein kinase SBK1 (Homo sapiens) (UniProt Q52WX2); experiment: Inhibition of wild-type human partial length SBK1 (P23 to P348 residues) expressed in HEK293 cells assessed as residual activity at 1000 nM after 30 mins by Kinomescan method relative to control; type: cell-based
Sequence of Serine/threonine-protein kinase SBK1 (Homo sapiens) (Q52WX2 whole entry, the tested form may be a part): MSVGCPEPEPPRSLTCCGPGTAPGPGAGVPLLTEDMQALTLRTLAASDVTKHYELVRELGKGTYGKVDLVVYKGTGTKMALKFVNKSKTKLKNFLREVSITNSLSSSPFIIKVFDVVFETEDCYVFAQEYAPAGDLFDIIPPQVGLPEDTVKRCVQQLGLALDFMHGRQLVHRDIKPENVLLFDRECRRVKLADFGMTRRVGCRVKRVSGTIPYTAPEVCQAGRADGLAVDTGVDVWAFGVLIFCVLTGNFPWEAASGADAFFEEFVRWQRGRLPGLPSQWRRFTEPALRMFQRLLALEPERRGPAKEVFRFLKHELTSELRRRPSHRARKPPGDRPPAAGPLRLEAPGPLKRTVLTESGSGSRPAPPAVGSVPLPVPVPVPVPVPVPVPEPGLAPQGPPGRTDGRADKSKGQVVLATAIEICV

[9] = target: STE20/SPS1-related proline-alanine-rich protein kinase (Homo sapiens) (UniProt Q9UEW8); experiment: Inhibition of wild-type human partial length STK39 (P43 to I357 residues) expressed in HEK293 cells assessed as residual activity at 1000 nM after 30 mins by Kinomescan method relative to control; type: cell-based
[10] = target: Fibroblast growth factor receptor 1 (Homo sapiens, UniProt P11362); experiment: Inhibition of human recombinant His-tagged FGFR1 cytoplasmic domain (308 to 731 residues) expressed in baculovirus using Tyr-4 peptide after 1 hr by FRET-based Z'-Lyte assay
Sequence of Fibroblast growth factor receptor 1 (P11362 whole entry, the tested form may be a part): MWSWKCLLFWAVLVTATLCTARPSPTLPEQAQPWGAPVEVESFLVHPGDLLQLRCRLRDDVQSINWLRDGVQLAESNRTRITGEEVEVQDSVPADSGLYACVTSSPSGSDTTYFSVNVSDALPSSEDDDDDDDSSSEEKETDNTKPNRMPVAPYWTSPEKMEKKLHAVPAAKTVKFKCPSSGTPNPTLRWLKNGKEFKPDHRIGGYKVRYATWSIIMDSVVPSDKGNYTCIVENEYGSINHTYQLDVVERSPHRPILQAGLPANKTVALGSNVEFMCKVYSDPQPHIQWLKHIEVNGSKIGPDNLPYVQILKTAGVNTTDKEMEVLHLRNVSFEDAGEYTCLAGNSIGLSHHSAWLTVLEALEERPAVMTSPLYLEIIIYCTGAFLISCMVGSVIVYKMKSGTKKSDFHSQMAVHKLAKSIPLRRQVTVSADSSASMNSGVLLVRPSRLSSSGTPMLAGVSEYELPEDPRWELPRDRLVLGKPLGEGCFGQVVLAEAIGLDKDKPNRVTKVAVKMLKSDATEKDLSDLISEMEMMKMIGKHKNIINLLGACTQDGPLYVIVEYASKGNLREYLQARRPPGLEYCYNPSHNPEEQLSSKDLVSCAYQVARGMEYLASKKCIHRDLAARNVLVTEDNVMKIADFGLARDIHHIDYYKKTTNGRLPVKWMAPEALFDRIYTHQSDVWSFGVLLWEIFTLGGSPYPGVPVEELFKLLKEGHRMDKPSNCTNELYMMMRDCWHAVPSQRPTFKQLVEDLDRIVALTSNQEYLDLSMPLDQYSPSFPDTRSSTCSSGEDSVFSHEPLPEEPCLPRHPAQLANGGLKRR

[11] = tested on: Tyrosine-protein kinase ABL1 (Homo sapiens), P00519 [Q252H]; experiment: Inhibition of human non-phosphorylated ABL1 Q252H mutant (S229 to K512 residues) expressed in HEK293 cells assessed as residual activity at 1000 nM after 30 mins by Kinomescan method relative to control; type: cell-based; method in brief: as §1
[12] = target: Serine/threonine-protein kinase tousled-like 1 (Homo sapiens) (UniProt Q9UKI8); experiment: Inhibition of wild-type human partial length TLK1 (K447 to A754 residues) expressed in Escherichia coli BL21 assessed as residual activity at 1000 nM after 30 mins by Kinomescan method relative to control
[13] = target: Peripheral plasma membrane protein CASK (Homo sapiens) (UniProt O14936); experiment: Inhibition of wild-type human partial length CASK (M1 to H315 residues) expressed in HEK293 cells assessed as residual activity at 1000 nM after 30 mins by Kinomescan method relative to control; type: cell-based
[14] = target: Ephrin type-B receptor 2 (Homo sapiens) (UniProt P29323); experiment: Inhibition of wild-type human partial length EPHB2 (I597 to L902 residues) expressed in Escherichia coli BL21 assessed as residual activity at 1000 nM after 30 mins by Kinomescan method relative to control
[15] = tested on: Epidermal growth factor receptor (Homo sapiens), P00533 [UNDEFINED MUTATION]; experiment: Inhibition of human partial length EGFR L747-T751del/Sins mutant expressed in Escherichia coli BL21 assessed as residual activity at 1000 nM after 30 mins by Kinomescan method relative to control; method in brief: as §1
[16] = target: BDNF/NT-3 growth factors receptor (Homo sapiens) (UniProt Q16620); experiment: Inhibition of wild-type human partial length TRKB (Q547 to G838 residues) expressed in HEK293 cells assessed as residual activity at 1000 nM after 30 mins by Kinomescan method relative to control; type: cell-based
[17] = target: Mitogen-activated protein kinase 3 (Homo sapiens) (UniProt P27361); experiment: Inhibition of wild-type human full length ERK1 (M1 to P379 residues) expressed in Escherichia coli BL21 assessed as residual activity at 1000 nM after 30 mins by Kinomescan method relative to control; method in brief: as §2
Sequence of Mitogen-activated protein kinase 3 (Homo sapiens) (P27361 whole entry, the tested form may be a part): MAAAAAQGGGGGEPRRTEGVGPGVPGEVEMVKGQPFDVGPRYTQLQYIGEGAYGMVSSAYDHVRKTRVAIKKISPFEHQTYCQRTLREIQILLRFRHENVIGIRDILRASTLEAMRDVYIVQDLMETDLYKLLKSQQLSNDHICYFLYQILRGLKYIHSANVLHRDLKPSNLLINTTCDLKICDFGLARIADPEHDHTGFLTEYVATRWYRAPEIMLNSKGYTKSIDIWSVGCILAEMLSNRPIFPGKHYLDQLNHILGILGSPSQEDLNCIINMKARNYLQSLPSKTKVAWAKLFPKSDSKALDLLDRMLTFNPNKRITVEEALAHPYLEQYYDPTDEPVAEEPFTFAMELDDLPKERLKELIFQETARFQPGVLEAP

[18] = target: NUAK family SNF1-like kinase 2 (Homo sapiens) (UniProt Q9H093); experiment: Inhibition of wild-type human partial length SNARK (P22 to A333 residues) expressed in HEK293 cells assessed as residual activity at 1000 nM after 30 mins by Kinomescan method relative to control; type: cell-based
Sequence of NUAK family SNF1-like kinase 2 (Homo sapiens) (Q9H093 whole entry, the tested form may be a part): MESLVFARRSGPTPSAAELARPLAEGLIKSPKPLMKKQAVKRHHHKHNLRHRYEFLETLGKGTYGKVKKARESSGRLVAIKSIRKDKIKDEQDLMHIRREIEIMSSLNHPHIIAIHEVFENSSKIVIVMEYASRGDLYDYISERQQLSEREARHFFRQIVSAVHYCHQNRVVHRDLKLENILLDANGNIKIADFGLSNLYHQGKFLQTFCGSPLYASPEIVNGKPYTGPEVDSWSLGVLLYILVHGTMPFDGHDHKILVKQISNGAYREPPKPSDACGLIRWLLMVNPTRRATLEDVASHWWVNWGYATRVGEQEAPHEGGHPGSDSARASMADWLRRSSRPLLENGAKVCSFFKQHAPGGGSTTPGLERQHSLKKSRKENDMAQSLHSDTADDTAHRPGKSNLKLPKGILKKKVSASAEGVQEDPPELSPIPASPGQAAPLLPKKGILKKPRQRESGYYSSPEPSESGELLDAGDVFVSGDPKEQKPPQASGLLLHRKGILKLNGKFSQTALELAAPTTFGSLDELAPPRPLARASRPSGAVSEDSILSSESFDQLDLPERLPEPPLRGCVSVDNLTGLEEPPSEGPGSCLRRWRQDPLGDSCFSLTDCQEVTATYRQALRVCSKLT

[19] = target: PDGFRB (platelet-derived growth factor receptor beta) (Homo sapiens, UniProt P09619); experiment: Inhibition of wild-type human partial length PDGFRB (V582 to Y1009 residues) expressed in Escherichia coli BL21 assessed as residual activity at 1000 nM after 30 mins by Kinomescan method relative to control; conditions: read-out: Activity
[20] = target: Phosphorylase b kinase gamma catalytic chain, skeletal muscle/heart isoform (Homo sapiens) (UniProt Q16816); experiment: Inhibition of wild-type human full length PHKG1 (M1 to Y387 residues) expressed in Escherichia coli BL21 assessed as residual activity at 1000 nM after 30 mins by Kinomescan method relative to control; method in brief: as §2
Sequence of Phosphorylase b kinase gamma catalytic chain, skeletal muscle/heart isoform (Homo sapiens) (Q16816 whole entry, looked up, the tested form may be a part, canonical isoform): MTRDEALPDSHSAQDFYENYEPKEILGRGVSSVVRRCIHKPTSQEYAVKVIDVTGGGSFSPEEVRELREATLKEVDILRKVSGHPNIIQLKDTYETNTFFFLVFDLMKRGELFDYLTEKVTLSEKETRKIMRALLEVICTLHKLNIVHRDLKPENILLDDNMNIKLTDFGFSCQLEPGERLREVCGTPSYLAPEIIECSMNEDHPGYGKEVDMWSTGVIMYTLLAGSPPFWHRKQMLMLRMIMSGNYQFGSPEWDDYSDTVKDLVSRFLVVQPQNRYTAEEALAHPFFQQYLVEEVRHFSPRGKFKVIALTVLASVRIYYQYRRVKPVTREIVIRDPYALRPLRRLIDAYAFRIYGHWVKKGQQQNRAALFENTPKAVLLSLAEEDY

[21] = target: Phosphatidylinositol 3-kinase C2 domain-containing subunit gamma (Homo sapiens) (UniProt O75747); experiment: Inhibition of wild-type human partial length PIK3C2G (M1 to I1446 residues) expressed in HEK293 cells assessed as residual activity at 1000 nM after 30 mins by Kinomescan method relative to control; type: cell-based

**Q.** Which results are given for `COc1cc(OC)c(Cl)c(N2Cc3cnc(Nc4ccc(F)cc4)nc3N(C3CCN(C(=O)/C=C/CN(C)C)CC3)C2=O)c1Cl`?
**A.** Activity [1]: 99%; Activity [2]: 69%; Activity [3]: 68%; Activity [4]: 100%; Activity [5]: 100%; Activity [6]: 79%; Activity [7]: 100%; Activity [8]: 90%; Activity [9]: 100%; IC50 [10]: 0.99 nM; Activity [11]: 33%; Activity [12]: 100%; Activity [13]: 96%; Activity [14]: 99%; Activity [15]: 95%; Activity [16]: 54%; Activity [17]: 100%; Activity [18]: 89%; activity at 0.5 h, 1 µM [19]: 1.5%; Activity [20]: 92%; Activity [21]: 95%

Source: ChEMBL document CHEMBL4043093, “2-Oxo-3, 4-dihydropyrimido[4, 5-d]pyrimidinyl derivatives as new irreversible pan fibroblast growth factor receptor (FGFR) inhibitors” (Eur J Med Chem, 2017)
